Our source for the Activity, Kd and Drug uptake values is ChEMBL document CHEMBL4842360, “Discovery of a Bicyclic Peptidyl Pan-Ras Inhibitor” (J Med Chem, 2021).

Molecules are shown by their SMILES. Active and inactive are the calls of the source. The rule behind the calls is not given here. Numbered stars: 1 amine (or outer) side, 2 acyl side, 3 side chain; on linkers, the order of the positions; unused ones are H or OH. Bridge positions count the residues as written; N and C are the ends. Square brackets hold non-standard residues; d marks the D form. Peptide text beside a SMILES is read from it. Trimesoyl = O=C(c1cc(C(=O)[*:2])cc(C(=O)[*:3])c1)[*:1]; d2Nal = N[C@H](Cc1ccc2ccccc2c1)C(=O)O; Phg = N[C@H](C(=O)O)c1ccccc1; Orn = NCCC[C@H](N)C(=O)O; Dap = NC[C@H](N)C(=O)O

The nature of series [1]: Toxicity in mouse xenografted with human A549 cells assessed as effect on body weight at 1 to 5 mg/kg, iv administered for 9 days. The class given is organism-based. The conditions noted are these: in vivo, 216 h, dose 1-5 mg/kg, time 9 day. The method, boiled down:
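About 1.5 million A549 cells given subcutaneously to nude mice. Dosing began once tumors reached ~40 mm3, with n = 6 per group. Mice received 1 or 5 mg/kg per day or vehicle (PBS) by tail-vein injection for 9 days. Body weight was monitored alongside tumor volume and weight at harvest.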
(Xenograft models place foreign cells or tissue in a host animal.)

Series [2] deals with A549. The series can be described thus: Antitumor activity against human A549 cells xenografted in mouse assessed as average tumor volume at 5 mg/kg, iv administered for 9 days measured every other day (reference value: 100 mm3). It counts as functional. Conditions: time 9 day. A digest of the protocol: (§1)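 Nude mice given ~1.5 million A549 cells subcutaneously. Once tumors reached ~40 mm3, groups of n = 6 received peptide at 1 or 5 mg/kg/day or PBS vehicle by tail-vein injection for 9 days. Tumor volume was tracked, and tumors were weighed at harvest.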

Series [3] deals with NCI-H358. The series can be described thus: Antitumor activity against human NCI-H358 cells xenografted in mouse assessed as reduction in ERK phosphorylation at 1 to 5 mg/kg, iv administered for 9 days measured every other day by immunohistochemical staining method. It counts as functional, organism-based. The conditions noted are these: dose 1-5 mg/kg, time 9.0 day.
In series [4] the target is Albumin (Bos taurus, UniProt P02769). The series can be described thus: Binding affinity to bovine serum albumin. The class given is ADME. The method, boiled down: (§2)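 Fluorescein-labeled peptide (100 nM) incubated 1 h at RT with varying concentrations of control protein (BSA, GST-RBD, PNP, PTP1B or MDM2). KD derived from fluorescence polarization titration curves.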
Sequence of Albumin (P02769 whole entry): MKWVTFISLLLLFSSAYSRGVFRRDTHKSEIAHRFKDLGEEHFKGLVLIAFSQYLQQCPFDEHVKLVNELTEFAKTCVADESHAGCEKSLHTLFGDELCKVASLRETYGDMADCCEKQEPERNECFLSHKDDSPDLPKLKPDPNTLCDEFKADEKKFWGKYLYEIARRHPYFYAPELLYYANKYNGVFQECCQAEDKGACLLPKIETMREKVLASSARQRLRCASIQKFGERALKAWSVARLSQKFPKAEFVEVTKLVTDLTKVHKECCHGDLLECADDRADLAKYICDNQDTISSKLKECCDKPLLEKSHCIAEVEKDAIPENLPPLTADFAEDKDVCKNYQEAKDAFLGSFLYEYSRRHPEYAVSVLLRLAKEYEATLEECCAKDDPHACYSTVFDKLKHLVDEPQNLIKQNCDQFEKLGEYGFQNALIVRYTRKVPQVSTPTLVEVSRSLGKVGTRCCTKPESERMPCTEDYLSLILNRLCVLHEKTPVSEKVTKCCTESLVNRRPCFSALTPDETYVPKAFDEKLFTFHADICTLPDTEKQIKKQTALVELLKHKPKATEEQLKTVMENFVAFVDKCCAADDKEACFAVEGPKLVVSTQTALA

Series [5] can be described thus: Drug distribution in human NCI-H358 cells assessed as diffuse fluorescence throughout the entire cell volume at 5 uM incubated for 2 hrs by live-cell confocal microscopy. The class given is ADME, cell-based. Conditions: nci-h358, 2 h. The method, boiled down:
(§3)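 HeLa, H358 or A549 cells treated with 5 μM fluorescein-labeled peptide for 2 h, then imaged by live-cell confocal microscopy for intracellular fluorescence pattern.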

For series [6], the system named is NCI-H358. The series can be described thus: Induction of apoptosis in human NCI-H358 cells assessed as necrotic cells at 5 uM incubated for 24 hrs by Alexa Fluor 488 annexin V/propidium iodide staining based assay (reference value: 0.699%). The class given is functional.
The subject of series [7] is NCI-H358. The series can be described thus: Induction of apoptosis in human NCI-H358 cells assessed as late apoptotic cells at 5 uM incubated for 24 hrs by Alexa Fluor 488 annexin V/propidium iodide staining based assay (reference value: […]). The class given is functional.
Series [8] has as its system NCI-H358. The series can be described thus: Induction of apoptosis in human NCI-H358 cells assessed as live cells at 1 uM incubated for 24 hrs by Alexa Fluor 488 annexin V/propidium iodide staining based assay (reference value: 87%). The class given is functional.
The test system of series [9] is A549. The series can be described thus: Antitumor activity against human A549 cells xenografted in mouse assessed as reduction in tumor growth at 5 mg/kg, iv administered for 9 days measured every other day. Conditions: time 9 day. Further details: scale not given: the % may be the effect or the level left. It counts as functional. A digest of the protocol:
as §1

Series [10] concerns NCI-H358. The series can be described thus: Induction of apoptosis in human NCI-H358 cells assessed as late apoptotic cells at 10 uM incubated for 24 hrs by Alexa Fluor 488 annexin V/propidium iodide staining based assay (reference value: […]). The class given is functional.
A short description of series [11]: Drug distribution in human A549 cells assessed as fluorescent puncta in cytoplasmic region at 5 uM incubated for 2 hrs by live-cell confocal microscopy. The class given is ADME, cell-based. Conditions: a549, 2 h. A digest of the protocol: as §3
The target in series [12] is T1, Purine nucleoside phosphorylase (Homo sapiens) (UniProt P00491).
T1 sequence (whole entry): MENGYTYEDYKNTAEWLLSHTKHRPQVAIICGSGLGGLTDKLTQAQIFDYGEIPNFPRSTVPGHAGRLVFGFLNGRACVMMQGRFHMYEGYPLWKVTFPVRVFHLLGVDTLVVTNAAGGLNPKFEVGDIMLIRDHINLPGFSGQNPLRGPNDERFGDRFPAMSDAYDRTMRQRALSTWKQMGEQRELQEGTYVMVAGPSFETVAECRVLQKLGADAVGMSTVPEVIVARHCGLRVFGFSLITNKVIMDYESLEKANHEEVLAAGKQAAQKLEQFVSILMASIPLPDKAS
The series can be described thus: Binding affinity to purine nucleoside phosphorylase (unknown origin). A digest of the protocol: as §2

As to `C[C@@H](NC(=O)[C@H](Cc1ccccc1)NC(=O)[C@@H](CCCNC(=N)N)NC(=O)[C@H](CCCN)NC(=O)[C@@H]1CNC(=O)c2cc3cc(c2)C(=O)N[C@H](Cc2ccc4ccccc4c2)C(=O)N[C@@H](CO)C(=O)N[C@@H](CC(N)=O)C(=O)N[C@H](Cc2ccc4ccccc4c2)C(=O)N[C@@H](c2ccccc2)C(=O)N[C@@H](CCCCNC3=O)C(=O)N[C@H](Cc2ccccc2)C(=O)N[C@@H](CCC(N)=O)C(=O)N[C@H](CCCNC(=N)N)C(=O)N[C@@H](CCCNC(=N)N)C(=O)N1)C(N)=O` ([d2Nal]SN[d2Nal][Phg]K[dF]Q[dR]R[Dap][Orn][dR]F[dA]-NH2; linker N-6-11 via Trimesoyl), the Activity result in series [1] is “Non-Toxic”; in [2], 35 mm3; in series [6], 1.14%; in series [7] it was 29.1%; in series [8] it was 87.7%; in series [9], 100%. The Activity in [10] is listed as 80%. Also, the result in [3] was Active. Also, in series [4], the equilibrium dissociation constant (Kd) (in general, the constant that tells how readily two partners part at equilibrium) is 57 µM. In addition, the Drug uptake entry in [5] and in [11] was “Active” each time. In [12], the outcome was inactive.
